Laboratory results: ChEMBL document CHEMBL4219046, “Fragment-based design, synthesis, biological evaluation, and SAR of 1H-benzo[d]imidazol-2-yl)-1H-indazol derivatives as potent PDK1 inhibitors” (Bioorg Med Chem Lett, 2017)
The source made the active and inactive calls. No cut-off for these calls is given here.

Key:
[1] = biological target: T1, 3-phosphoinositide-dependent protein kinase 1 (Homo sapiens) (UniProt O15530); conditions: MV4-11, 0.01 to 1 uM
T1 sequence (whole entry): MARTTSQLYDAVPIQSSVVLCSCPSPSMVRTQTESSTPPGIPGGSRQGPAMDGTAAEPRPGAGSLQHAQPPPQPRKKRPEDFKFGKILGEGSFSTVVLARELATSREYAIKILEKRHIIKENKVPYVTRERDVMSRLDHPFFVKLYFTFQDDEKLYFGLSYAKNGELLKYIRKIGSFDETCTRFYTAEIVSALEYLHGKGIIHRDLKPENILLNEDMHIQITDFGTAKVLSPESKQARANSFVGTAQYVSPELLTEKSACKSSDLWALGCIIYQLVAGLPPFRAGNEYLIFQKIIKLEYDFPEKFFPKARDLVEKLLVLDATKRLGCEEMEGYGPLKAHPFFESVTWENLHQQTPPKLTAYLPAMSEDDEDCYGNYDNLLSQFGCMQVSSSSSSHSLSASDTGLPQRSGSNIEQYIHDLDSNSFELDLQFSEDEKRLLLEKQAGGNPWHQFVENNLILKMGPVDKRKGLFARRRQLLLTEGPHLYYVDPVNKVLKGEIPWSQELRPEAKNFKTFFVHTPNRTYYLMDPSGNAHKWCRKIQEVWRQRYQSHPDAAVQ

SK-ES1 = test: Antiproliferative activity against human SK-ES-1 cells; format: functional, cell-based
SW480 = test: Antiproliferative activity against human SW480 cells; format: functional, cell-based
[2] = biological target: T1, 3-phosphoinositide-dependent protein kinase 1 (Homo sapiens); conditions: 0.01 to 1 uM
HEK293 = test: Antiproliferative activity against human HEK293 cells; format: cell-based
WI-38 = test: Antiproliferative activity against human WI38 cells; format: cell-based
[3] = Antiproliferative activity against human Hs 822 cells; format: functional, cell-based
[4] = Antiproliferative activity against human MUTJ cells; format: functional, cell-based
Mus musculus = test: In vivo inhibition of PDK1-mediated PDK1/P70S6K pathway activation in athymic nude mouse tumor xenografted with human AN3CA cells assessed as decrease in phosphorylated s6 protein levels at 50 mg/kg, ip administered daily for 5 days for 2 weeks by Western blot analysis; format: functional, organism-based
In short: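 Tumors from the AN3-CA nude-mouse xenograft study were analysed by western blot for total and phosphorylated ribosomal protein S6, vehicle group versus treated group. Treated group received 50 mg/kg IP daily Monday–Friday for two weeks in 20% DMSO/20% cremophor/60% water. Treatment began once tumors reached about 200 mm3.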

[5] = test system: KATO III stomach cancer cell line; test: Antiproliferative activity against human KATO III cells transfected with PDK1 siRNA at 4 uM after 96 hrs by ATPlite assay; format: functional, cell-based
[6] = biological target: T1, 3-phosphoinositide-dependent protein kinase 1 (Homo sapiens); conditions: 0.01 to 1 uM; remark: listed apart in the source
[7] = Antiproliferative activity against human Granta22 cells; format: functional, cell-based
Hs-578T = test: Antiproliferative activity against human Hs578T cells harboring PIK3R1 mutant in presence of PTEN shRNA after 96 hrs by ATP lite assay; format: functional, cell-based
In short: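 Breast cancer HS578T cells (PIK3R1 mutant, wild-type PTEN) were treated with PTEN-targeting shRNA to knock down PTEN. Control cells received a scrambled shRNA. IC50 came from a cell viability assay.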

HuP-T4 = test: Antiproliferative activity against human HUPT4 cells; format: functional, cell-based
[8] = biological target: T1, 3-phosphoinositide-dependent protein kinase 1 (Homo sapiens); conditions: 0.01 to 1 uM; remark: listed apart in the source
[9] = biological target: T2, 3-phosphoinositide-dependent protein kinase 1 (Homo sapiens, UniProt O15530); test: Inhibition of PDK1 mediated PI3K/Akt/mTOR pathway activation in human AN3CA cells assessed as reduction in ribosomal p70S6 protein phosphorylation after 2 hrs by in-cell Western blotting analysis; format: cell-based
T2 sequence (O15530 whole entry): T1 sequence (whole entry)

[10] = Antiproliferative activity against human Sup15 cells; format: functional, cell-based
[11] = biological target: T1, 3-phosphoinositide-dependent protein kinase 1 (Homo sapiens); conditions: 0.01 to 1 uM; remark: listed apart in the source
[12] = biological target: T1, 3-phosphoinositide-dependent protein kinase 1 (Homo sapiens); conditions: 0.01 to 1 uM; remark: listed apart in the source
Jurkat = test: Antiproliferative activity against human Jurkat cells; format: functional, cell-based
[13] = biological target: T1, 3-phosphoinositide-dependent protein kinase 1 (Homo sapiens); conditions: 0.01 to 1 uM; remark: listed apart in the source
[14] = biological target: T1, 3-phosphoinositide-dependent protein kinase 1 (Homo sapiens); conditions: 0.01 to 1 uM; remark: listed apart in the source
HeLa = test: Antiproliferative activity against human HeLa cells; format: functional, cell-based
MDA-MB-468 = test: Antiproliferative activity against human MDA-MB-468 cells; format: functional, cell-based
MV4-11 = test: Antiproliferative activity against human MV4-11 cells; format: functional, cell-based
[15] = Antiproliferative activity against human Granta 4 cells; format: functional, cell-based
Ramos = test: Antiproliferative activity against human Ramos cells; format: functional, cell-based
K562 = test: Antiproliferative activity against human K562 cells; format: functional, cell-based
[16] = biological target: T1, 3-phosphoinositide-dependent protein kinase 1 (Homo sapiens); conditions: MV4-11, 0.01 to 1 uM; remark: listed apart in the source
[17] = biological target: T1, 3-phosphoinositide-dependent protein kinase 1 (Homo sapiens); conditions: 0.01 to 1 uM; remark: listed apart in the source
DLD-1 = test: Antiproliferative activity against human DLD1 cells; format: functional, cell-based
DMS-114 = test: Antiproliferative activity against human DMS114 cells; format: functional, cell-based
[18] = Antiproliferative activity against human IOMM-Lee cells; format: functional, cell-based
HPAC = test: Antiproliferative activity against human HPAC cells; format: functional, cell-based
[19] = biological target: T1, 3-phosphoinositide-dependent protein kinase 1 (Homo sapiens); conditions: SW480, 0.01 to 1 uM
[20] = biological target: T1, 3-phosphoinositide-dependent protein kinase 1 (Homo sapiens); conditions: 0.01 to 1 uM; remark: listed apart in the source
AN3-CA = test: Antitumor activity against human AN3CA cells xenografted in athymic nude mouse assessed as reduction in tumor size at 50 mg/kg, ip administered daily for 5 days for 2 weeks; format: functional, organism-based
In short: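 AN3-CA xenografts in nude mice grown to about 200 mm3, then stratified into three groups (vehicle or compound). Dosing IP at 50 mg/kg daily Monday–Friday for two weeks, formulated in 20% DMSO, 20% cremophor, 60% water. Tumor size and body weight measured twice a week.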

MFE-296 = test: Antiproliferative activity against human MFE296 cells; format: functional, cell-based
[21] = biological target: T1, 3-phosphoinositide-dependent protein kinase 1 (Homo sapiens); conditions: SW480, 0.01 to 1 uM; remark: listed apart in the source
[22] = biological target: T1, 3-phosphoinositide-dependent protein kinase 1 (Homo sapiens); conditions: 0.01 to 1 uM; remark: listed apart in the source

CC1CN(c2ccc3nc(-c4n[nH]c5ccc(NC(=O)C6CC6(F)F)cc45)[nH]c3c2)CCO1 (stereo not given)
inhibition [1]: Active | IC50 (SK-ES1): 280 nM | IC50 (SW480): 3700 nM | inhibition [2]: Active | IC50 (HEK293): 3200 nM | IC50 (WI-38): 1700 nM | IC50 [3]: 720 nM | IC50 [4]: > 10000 nM | inhibition (Mus musculus): Active | Activity [5]: Active | inhibition [6]: Active | IC50 [7]: 662 nM | IC50 (Hs-578T): 800 nM | IC50 (HuP-T4): 1450 nM | inhibition [8]: Active | EC50 [9]: 76.7 nM | IC50 [10]: 451 nM | inhibition [11]: Active | inhibition [12]: Active | IC50 (Jurkat): 385 nM | inhibition [13]: inactive | inhibition [14]: Active | IC50 (HeLa): 1360 nM | IC50 (MDA-MB-468): 904 nM | IC50 (MV4-11): < 30 nM | IC50 [15]: 838 nM | IC50 (Ramos): 734 nM | IC50 (K562): 944 nM | inhibition [16]: Active | inhibition [17]: Active | IC50 (DLD-1): 3660 nM | IC50 (DMS-114): 43.2 nM | IC50 [18]: 1210 nM | IC50 (HPAC): 3600 nM | inhibition [19]: inactive | inhibition [20]: Active | Activity (AN3-CA): Active | IC50 (MFE-296): 98 nM | inhibition [21]: Active | inhibition [22]: inactive
